RAM network inh: inhibitors of the yeast RAM network | S. cerevisiae dse1pr::URA3 reporter, 5-FOA growth OD615, 2 d; analog-sensitive cbk1-as2 kinase mutant strain | inhibition, % at 50 µM | hit rate 1.8% among 190,000 | AID 868;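 active = inhibition above a set limit, 3 SD over mean compound inhibition, cut at about 8.4% in these data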;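 also: inhibition rescues growth on 5-FOA so higher OD means more RAM inhibition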
ABCB1 inh: blocks JC-1 efflux by human ABCB1 transporter; hit rate 0.067% among 190,000; P08183; inhibition, % at 6.6 µM; CCRF-Adr cells, flow cytometry; in the data active = inhibition above about 40%;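 also: higher value means more JC-1 retained so stronger ABCB1 efflux block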
Arbovirus anti: antivirals against arbovirus infection; inhibition, % at 10 µM; arbovirus infection cell-based antiviral screen; AID 1251; hit rate 0.37% among 200,000; in the data active = inhibition above about 30%
ABCG2 block: blocks JC-1 efflux by human ABCG2 transporter; Q9UNQ0; IgMXP3 cells, flow cytometry; inhibition, % at 6.6 µM; hit rate 0.1% among 190,000;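 active = inhibition above 80%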
Target sequence (Q9UNQ0 whole entry, looked up): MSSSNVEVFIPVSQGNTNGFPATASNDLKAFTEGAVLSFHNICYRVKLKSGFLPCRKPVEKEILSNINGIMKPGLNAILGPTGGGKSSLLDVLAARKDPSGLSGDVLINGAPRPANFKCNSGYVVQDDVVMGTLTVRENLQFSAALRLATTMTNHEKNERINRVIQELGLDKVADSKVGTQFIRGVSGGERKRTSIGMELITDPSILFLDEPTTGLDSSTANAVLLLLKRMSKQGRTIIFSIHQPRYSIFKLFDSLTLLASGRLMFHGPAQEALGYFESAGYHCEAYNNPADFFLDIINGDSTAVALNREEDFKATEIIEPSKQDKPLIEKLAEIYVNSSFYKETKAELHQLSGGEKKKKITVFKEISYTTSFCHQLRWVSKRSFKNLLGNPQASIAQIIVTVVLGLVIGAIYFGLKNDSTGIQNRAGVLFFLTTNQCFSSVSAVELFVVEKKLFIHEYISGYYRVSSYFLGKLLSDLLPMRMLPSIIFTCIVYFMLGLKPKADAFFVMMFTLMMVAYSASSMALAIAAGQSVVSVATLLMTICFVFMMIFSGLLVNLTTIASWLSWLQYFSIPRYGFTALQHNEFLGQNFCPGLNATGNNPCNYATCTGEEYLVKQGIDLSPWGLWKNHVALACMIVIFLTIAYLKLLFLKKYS
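Incubation: cells with compound and JC-1, 10 min at 25 °C, rotating, no wash / Test system: IgMXP3 (ABCG2) plus far-red-tagged CCRF-Adr (ABCB1) cells / Compound dosing: one concentration, 6.6 µM final / Also added: JC-1 fluorescent substrate / Evaluation: efflux inhibition in percent versus controls / Detection: flow cytometry, 530 nm JC-1 signal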
A number is an active result; - = inactive; . = no result given. In the library only some 2.3% were active in any assay of this set; here they are far more common.

SMILES	RAM network inh	ABCB1 inh	Arbovirus anti	ABCG2 block
C=CCn1c(=O)c2c3c(sc2n2c(Nc4ccc(C(=O)OCC)cc4)nnc12)CCCC3	8.5	-	-	-
Cn1ncc(Cl)c1C(=O)N1CCCc2ccccc21	-	-	-	-
Cc1ccc([N+](=O)[O-])cc1NC(=O)C(Sc1ccccc1)c1ccccc1 (stereo not drawn)	9.1	-	-	-
Cc1ccccc1Nc1nc(N)nc(COC(=O)C2CCCCC2)n1	-	-	-	-
COc1ccc(C(=O)Nc2cc([N+](=O)[O-])ccc2N2CCCC2)cc1	8.5	-	-	-
O=C(NCCn1cc(SCc2ccc(F)cc2)c2ccccc21)c1c(F)cccc1F	-	-	-	-
C=CCOC(=O)/C(=C\c1ccc(OC)cc1)NC(=O)c1ccco1	-	-	-	-
N#Cc1cc2c(nc1SCc1ccc(Cl)cc1)CCCC2	8.7	-	-	-
COc1ccc(NC(=O)/C=C/c2ccccc2)cn1	-	-	-	-
CCNC(=O)C1(c2ccccc2)CCCC1	-	-	-	-
COc1ccc(OC)c(-c2csc(N(Cc3ccco3)C(=O)c3cccs3)n2)c1	9.1	-	-	-
COCCn1c(=O)[nH]c2cc(C(=O)NCCN3CCN(c4ccccc4F)CC3)ccc2c1=O	-	-	-	-
Cc1ccc(-c2cc(C(=O)Nc3cc(C)ccc3C)[nH]n2)c(O)c1	-	-	-	-
NC(=S)NN=C1c2cc(S(=O)(=O)N3CCOCC3)ccc2-c2ccc(S(=O)(=O)N3CCOCC3)cc21	9.9	-	-	-
CC(=O)N1C(=O)/C(=C2\SC(=S)N(NS(=O)(=O)c3ccc(C)cc3)C2=O)c2ccccc21	11	-	-	-
COc1ccc(OC)c(-c2csc(N(C)C(=O)Cc3ccccc3)n2)c1	9.8	-	-	-
Cc1[nH]c2ccccc2c1C(=O)COC(=O)c1ccc2c(=O)n3c(nc2c1)CCC3	9.1	-	-	-
COc1ccccc1OCCn1cc(C(=O)c2ccco2)c2ccccc21	8.8	-	-	-
CC(C)(C)c1ccc(C(=O)Nc2cccc([N+](=O)[O-])c2)cc1	-	-	-	116
O=C(NCCN1C(=O)S/C(=C/c2ccccc2)C1=O)C1CCCN1C(=O)c1cccs1 (stereo not drawn)	9.5	-	-	-
COc1cc(NC(c2ccccc2)c2ccccc2)cc(OC)c1OC	8.4	-	-	-
Cc1cc(NC(=O)CSc2cc(Cl)ccc2Cl)n(-c2ccccc2)n1	-	-	-	-
Cn1nccc1C(=O)N1CCN(c2ncccn2)CC1	-	-	-	-
O=C(NCc1ccc2c(c1)OCO2)c1ccc(S(=O)(=O)N2CCCCC2)cc1	-	-	-	-
COc1ccc2cc(C(C)c3nc4ccccc4c(=O)n3N)ccc2c1 (stereo not drawn)	-	-	-	-
SMILES	RAM network inh	ABCB1 inh	Arbovirus anti	ABCG2 block
CCN1C(=O)c2cccc3c(NC(=O)c4cccc(N5C(=O)CCC5=O)c4)ccc1c23	9.3	-	-	-
O=C(O)CSc1nc(-c2ccccc2)nc2c1oc1ccccc12	9.8	-	-	-
CN1CCN(S(=O)(=O)c2ccc(NC(=S)NC(=O)c3ccc(Cl)cc3)cc2)CC1	-	-	49	-
O=C(Nc1nc(-c2ccccc2)cs1)c1cccs1	-	-	74	-
Cc1ccc(OCc2ccc(C#N)cc2)c(C(=O)c2cc(C#N)c(=O)n(C3CC3)c2)c1	-	-	-	-
COCCOC(=O)C1=C(C)NC(=O)NC1c1c(Cl)nc2c(C)cccn2c1=O (stereo not drawn)	-	-	-	-
Cc1ccc(NC2=C(Cl)C(=O)OC2OC(=O)c2ccc(C)cc2)cc1 (stereo not drawn)	9.9	-	-	-
O=c1c2ccccc2sn1-c1cc(S(=O)(=O)N2CCOCC2)ccc1N1CCOCC1	9.2	-	-	-
COc1ccc(Oc2ccc(S(=O)(=O)N3CCCCC3)cc2S(=O)(=O)N2CCCCC2)cc1	.	.	36	.
CCOc1ccc(-n2c(=O)[nH]c3sc4c(c3c2=O)CCCC4)cc1	-	-	40	-
CCc1sc(C(=O)N2CCc3ccccc32)cc1C	-	-	-	-
COC(=O)COc1ccc(S(=O)(=O)N2CCOCC2)cc1C	-	-	-	-
CNC(=S)NNC(=O)c1sc2cc(C(F)(F)F)cnc2c1-c1ccccn1	8.6	-	-	-
O=C(COC(=O)c1cc2ccccc2oc1=O)c1cccc([N+](=O)[O-])c1	-	-	-	-
CCc1ccc(OCC(=O)O/N=C(\N)Cc2ccc([N+](=O)[O-])cc2)cc1	-	-	-	-
CSc1nc(-c2ccccc2)nn1S(=O)(=O)c1ccccc1	-	-	-	-
CCC(=O)Nc1nc(-c2ccccc2)ns1	-	-	-	-
Cc1ccc(C)c2c1cc(C)c1nnc(SCC(=O)c3cccs3)n12	11	-	-	-
CCOc1ccccc1NC(=O)C(OC(=O)c1ccccc1O)c1ccccc1 (stereo not drawn)	8.9	-	-	-
COc1ccc(OC2C(=O)N(Cc3ccc(F)cc3)C2c2cc(OC)c(OC)c(OC)c2)cc1 (stereo not drawn)	-	-	-	-
COc1ccc(Cl)cc1N1C(=O)/C(=C\c2sccc2C)N=C1SCC(=O)NC1CC1	8.6	-	-	-
Nc1ccccc1N1CCOCC1	-	-	-	-
O=C(COC(=O)c1ccc(NS(=O)(=O)c2ccc3c(c2)OCCO3)cc1)NC1CCS(=O)(=O)C1 (stereo not drawn)	-	-	-	-
CCOC(=O)c1c(-c2cccs2)csc1NC(=O)C(C)(C)C	8.6	-	-	-
O=C(Nc1nc(-c2ccc(Cl)cc2Cl)cs1)c1ccc(OCC2CCCO2)cc1 (stereo not drawn)	-	-	68	-
SMILES	RAM network inh	ABCB1 inh	Arbovirus anti	ABCG2 block
Cc1cc(C)c2c(c1)C1C=CCC1C(c1ccc(S(=O)(=O)N3CCOCC3)cc1)N2 (stereo not drawn)	-	-	-	-
O=C(Nc1ccccc1F)c1ccc(-n2cncn2)nc1	.	-	-	-
O=C(OCc1ccc([N+](=O)[O-])cc1)C1CCN(S(=O)(=O)c2ccccc2)CC1	9.1	-	-	-
O=C(NCC(=O)N(c1ccc(F)cc1)C(C(=O)NC1CCCC1)c1cccnc1)c1cccs1 (stereo not drawn)	8.9	-	-	-
O=C(/C=C\c1ccccc1)Nc1nccs1	-	-	-	-
Cc1ccc2nc(NC(=O)C3CCCN(S(=O)(=O)c4cccc5nsnc45)C3)sc2c1 (stereo not drawn)	-	-	-	-
Cn1c(=O)[nH]c(=O)c2c1nc(CN1CCOCC1)n2CCCc1ccccc1	-	-	-	-
COc1ccccc1Oc1ccc(S(=O)(=O)N2CCCC2)cc1	-	-	-	-
CC(C1CC1)N(Cc1ccccc1)C(=O)NC(=O)c1ccc(F)cc1 (stereo not drawn)	-	-	-	-
Cc1c(N(C(=O)Cc2cccs2)C2(C(=O)NC3CCCC3)CCCCC2)c(=O)n(-c2ccccc2)n1C	-	-	-	-
Cc1ccc(-c2cc(-c3ccccc3)no2)c(O)c1	-	-	36	-
COc1ccc(CCN(Cc2cc3cc(C)cc(C)c3nc2Cl)C(=O)C2CC2)cc1	11	-	-	-
Cc1ccc(NC(=S)N(CCCN(C)C)Cc2cc3cc4c(cc3[nH]c2=O)OCO4)cc1	-	-	-	-
